“Also recorded” adds a separate entry of the source. Blank lines part the entries; values can stand above or below the compound they belong to.
Legend:
rat OR-I7 = settings: cited from earlier work; for Function at rodent OR-I7 (agonist or antagonist), in words: rat OR-I7, earlier study; for IC50: read-out: IC50 (antagonist, estimated)
rat ORs = settings: cited from earlier work
mouse OR-I7 [1] = biological target: T1, mouse OR-I7 (Mus musculus, UniProt Q9QWU6); test: Hana3A GloSensor cAMP assay, inhibition of response to co-applied 5 µM octanal; assay type: cell-based; settings: for Relative antagonist potency within the series, in words: side-by-side comparison, Figs. 3 and 4
T1 sequence (Q9QWU6 1-327): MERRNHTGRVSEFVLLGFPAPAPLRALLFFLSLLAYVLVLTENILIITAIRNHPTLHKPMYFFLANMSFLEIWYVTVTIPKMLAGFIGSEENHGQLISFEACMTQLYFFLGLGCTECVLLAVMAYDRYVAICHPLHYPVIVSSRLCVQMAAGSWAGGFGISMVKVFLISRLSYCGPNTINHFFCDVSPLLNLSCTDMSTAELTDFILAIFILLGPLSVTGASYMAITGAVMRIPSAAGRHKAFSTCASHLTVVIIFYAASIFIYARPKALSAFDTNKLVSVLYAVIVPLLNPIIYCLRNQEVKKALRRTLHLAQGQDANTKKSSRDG

mouse OR-I7 [2] = biological target: T1, mouse OR-I7; test: Hana3A GloSensor cAMP assay, compounds applied alone; assay type: cell-based; settings: compound applied alone to Hana3A cells expressing mouse OR-I7
How it was run: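 Hana3A cells were co-transfected with Rho-tagged mouse OR-I7 (80 ng/well), RTP1S, M3-R and pGloSensor-22F (10 ng/well each). At 18–24 h they were loaded with 2% GloSensor reagent for 2 h. Test compound was applied alone over a concentration range, and luminescence was read every 90 s for 24 min. Signal at 3–7.5 min was summed, baselined and normalized to octanal. Six replicates per plate, mean ± SEM.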

Structure (SMILES): CC(C)=CCC[C@@H](C)CC=O (racemic) [citronellal]
Agonist activity at rat OR-I7 compared with octanal, in words (rat OR-I7; rat OR-I7): almost as good a rat OR-I7 agonist as octanal

Structure (SMILES): CCCCCCCC=O [Compound 1, octanal]
Function at rodent OR-I7 (agonist or antagonist), in words (rat OR-I7): agonists | Number of rat ORs activated (rat ORs): 33–55

Response to octanal with co-applied compound (antagonism), in words (mouse OR-I7 [1]; increasing concentrations co-applied with constant 5 µM octanal): reduced in a dose-dependent manner | Activation of mouse OR-I7 (agonist activity), in words (mouse OR-I7 [2]): not a mouse OR-I7 agonist
Structure (SMILES): O=CCC1CCCCC1 [Compound 2, cyclohexylethanal]
Function at rodent OR-I7 (agonist or antagonist), in words (rat OR-I7): antagonists | IC50 (rat OR-I7; rat OR-I7): 37 µM

Structure (SMILES): CCCCC=O [Compound 3, Pentanal]
Function at rodent OR-I7 (agonist or antagonist), in words (rat OR-I7): weak rat OR-I7 antagonist; also recorded: antagonists | IC50 (rat OR-I7; rat OR-I7): 460 µM

Structure (SMILES): CCC1CCC(CC=O)CC1 (stereo not shown) [Compound 4, (4-ethylcyclohexyl)ethanal]
Function at rodent OR-I7 (agonist or antagonist), in words (rat OR-I7): agonists

Increase in antagonist potency relative to pentanal (mouse OR-I7 [1]; from estimated IC50s, 5 µM octanal, Fig. 3): 5 fold
Structure (SMILES): CCC(C)CC=O (stereo not shown) [Compound 5]

Relative antagonist potency within the series, in words (mouse OR-I7 [1]; 5 µM octanal): progressively decreased potency
Structure (SMILES): CCC(CC)(CC)CC=O [Compound 8]

Relative antagonist potency within the series, in words (mouse OR-I7 [1]; 5 µM octanal): unfavorable
Structure (SMILES): CC1(CC=O)CCCCC1 [Compound 10]

Relative antagonist potency within the series, in words (mouse OR-I7 [1]; 5 µM octanal): unfavorable
Structure (SMILES): CCC1(CC=O)CCCCC1 [Compound 11]

Antagonist potency weaker than compound 9 (mouse OR-I7 [1]; from estimated IC50s, 5 µM octanal, Fig. 4): 3 fold
Structure (SMILES): O=CCC12CC3CC(CC(C3)C1)C2 [Compound 12]

Structure (SMILES): CCCCCCC=O [heptanal]
Function at rodent OR-I7 (agonist or antagonist), in words (rat OR-I7): regained their ability to function as agonists

— PMC6067823 (Organic & biomolecular chemistry, 2018)
